# CHRM5 PAM = CHRM5 positive allosteric modulation | CHO-K1 hM5, Fluo-8 calcium, ACh EC20 PAM; 0% = ACh EC20, 100% = ACh EC100 | AID 624038 | activation, % at 3 µM | 0.3% of 360,000 active | P08912;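 active = activation above the run cutoff, the mean activation of all test compounds plus 3 SD, cut at about 18% in these data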
# Target sequence (P08912 whole entry, looked up): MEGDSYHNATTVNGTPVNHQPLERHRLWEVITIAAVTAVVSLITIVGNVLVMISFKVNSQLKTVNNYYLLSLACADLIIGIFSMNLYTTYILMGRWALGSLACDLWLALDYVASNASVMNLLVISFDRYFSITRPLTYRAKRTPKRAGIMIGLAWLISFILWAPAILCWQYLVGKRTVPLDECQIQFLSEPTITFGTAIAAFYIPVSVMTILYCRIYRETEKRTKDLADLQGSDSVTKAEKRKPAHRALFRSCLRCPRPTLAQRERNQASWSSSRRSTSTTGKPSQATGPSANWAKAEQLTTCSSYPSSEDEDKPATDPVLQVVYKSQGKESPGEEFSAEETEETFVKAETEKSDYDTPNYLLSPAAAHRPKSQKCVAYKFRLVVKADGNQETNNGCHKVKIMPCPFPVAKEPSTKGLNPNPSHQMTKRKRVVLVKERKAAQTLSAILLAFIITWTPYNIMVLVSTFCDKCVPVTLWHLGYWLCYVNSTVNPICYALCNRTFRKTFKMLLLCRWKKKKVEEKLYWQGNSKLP
#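 System – CHO-K1 hM5 cells · Compound – 3 µM, single dose · Incubation – compound preincubation 140 s before EC20 acetylcholine addition · Technique – Fluo-8 calcium fluorescence · Measure – Max/basal fluorescence ratio as % of EC20–EC100 ACh window · Benchmarks – low control EC20 acetylcholine (0%), high control EC100 acetylcholine (100%) · Replication – singlicate, one well per test compound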
# CHRM4 agonist = CHRM4 agonism in calcium assay; P08173; 0.14% of 360,000 active; CHO-K1 hM4/Gqi5, Fluo-8 calcium fluorescence; vehicle 0%, full acetylcholine response 100%; activation, % at 3 µM;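 active = activation above the run mean over all test wells plus 3 SD, cut at about 32% in these data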;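 note: peak over basal fluorescence ratio per well then scaled between controls; 0% = DMSO wells and 100% = acetylcholine at EC100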
# M4 PAM = potentiates acetylcholine response at human M4 receptor; activation, % at 3 µM; CHO-K1 hM4/Gqi5, Fluo-8 calcium fluorescence, ACh EC20; 0% = ACh EC20, 100% = maximal ACh; 0.4% of 360,000 active; P08173; AID 624126;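 active = activation above its plate's cutoff, the mean activation of sample wells plus 3 SD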
# CHRM5 agonist = CHRM5 agonism in calcium assay | P08912 | CHO-K1 hM5 cells, Fluo-8 calcium fluorescence; 0% DMSO wells, 100% maximal acetylcholine response | activation, % at 3 µM | 0.19% of 360,000 active;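 active = activation above the run's mean over test compounds plus 3 SD, cut at about 23% in these data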;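 note: signal is peak over basal fluorescence ratio across the kinetic read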
# M5 antag = CHRM5 antagonism in calcium assay. P08912. CHO-hM5 cells, Fluo-8 calcium fluorescence, ACh EC80. inhibition, % at 3 µM. 0.59% of 360,000 active;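 active = inhibition above a per-plate cutoff, the mean of that plate's test compounds plus 3 SD, cut at about 27% in these data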;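 note: 0% = acetylcholine EC80 with DMSO and 100% = DMSO without agonist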
# M4 antag = antagonists of human muscarinic M4 receptor (CHRM4); inhibition, % at 3 µM; CHO-hM4 cells, ACh EC80, Fluo-8 calcium fluorescence; AID 624125; 0.73% of 360,000 active;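 active = inhibition above its plate's cutoff, the mean inhibition of sample wells plus 3 SD, cut at about 27% in these data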;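 note: 0% = acetylcholine EC80 with DMSO and 100% = DMSO without agonist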
# Active calls of the source: *. A selection: hits, their analogues and other compounds. The true share with any hit is near 1.9%.
SMILES,CHRM5 PAM,CHRM4 agonist,M4 PAM,CHRM5 agonist,M5 antag,M4 antag
CCN(CC(=O)Nc1c(F)cccc1F)C(=O)c1cccc(S(=O)(=O)N2CCCCCC2)c1,4.5,2.7,-1.6,5.0,-2.9,11.9
Cc1ccccc1CSc1nc2c(c(=O)[nH]1)CCC2,-3.9,-2.2,36.9*,2.6,-3.0,-8.0
Cc1ccc(/C=N/NC(=O)Cc2ccc(Cl)cc2)c(O)c1,-5.3,0.2,-6.1,0.2,5.3,-3.3
CC(=O)C1=C(O)C(=O)N(c2cc(C(C)(C)C)on2)C1c1ccc(Br)cc1 (stereo not drawn),6.2,-0.4,30.2*,3.1,-0.2,-1.3
CCOc1cc(/C=C2\SC(=S)N(C(C(=O)O)c3ccccc3)C2=O)ccc1O (stereo not drawn),-24.0,52.1*,-27.8,61.1*,14.1,10.4
Cc1cnc(NC(=O)C2CC(=O)N(c3cccc(Cl)c3)C2)s1 (stereo not drawn),1.8,0.1,1.4,1.4,5.3,4.5
C=CCn1c(C)c(C(C)=O)c(N2CCN(c3ccccc3)CC2)nc1=S,-12.5,1.0,-21.2,-6.8,5.1,30.3*
Cc1ccc(NS(=O)(=O)c2ccc(C(=O)N3CC(C)CC(C)C3)cc2)cc1 (stereo not drawn),-14.9,107.1*,-19.1,55.6*,30.6*,35.1*
O=C(O)c1ccccc1C(=O)c1ccc(N2CCCC2)c([N+](=O)[O-])c1,3.6,0.9,6.1,-2.1,-9.8,-6.0
Cc1nc(NC(=O)Nc2ccc(Cl)cc2)sc1C,-5.4,6.8,-0.1,3.8,5.2,28.2*
CCCCNc1c(-c2ccc(-c3ccc(OC)cc3)c(OC)c2)nc2ccccn12,-29.5,11.9,-16.3,-5.3,19.3,36.1*
Cc1c(NC(=O)c2cc(-c3cccs3)nc3ccccc23)c(=O)n(-c2ccccc2)n1C,-19.3,12.8,-11.9,4.3,27.1*,20.1
CCOC(=O)C1CCCN(C(=S)Nc2cccc(Cl)c2C)C1 (stereo not drawn),-17.1,2.3,-0.3,27.9*,11.1,5.7
Cc1ccc(/C=N/NC(=O)c2nnn(-c3nonc3N)c2-c2cccs2)cc1,12.5,10.3,10.0,30.1*,1.8,-0.9
Cc1ccc(S(=O)(=O)N2CCC(C(=O)NCCCN3CCCC3=O)CC2)cc1,-1.6,0.4,0.6,-0.3,21.1,-4.1
COc1ccc(S(=O)(=O)N2CCOCC2)cc1NC(=O)CN1C(=O)NC(C)(C2CC2)C1=O (stereo not drawn),-1.6,2.1,6.9,-0.4,17.3,2.4
Cc1ccn2c(NCc3ccccc3)c(-c3cccc(SC4CCCCC4)c3)nc2c1,-10.9,4.0,-7.7,-6.5,12.7,10.9
CCOc1ccc(CC(C(=O)NN)C(=O)NN)cc1CN(C)C,2.9,-0.6,19.2*,-1.0,-8.9,-22.2
Cc1ccccc1Cn1nnc(C(=O)Nc2ccc3c(c2)OCCO3)c1N,6.9,4.2,-4.3,6.6,2.9,-7.7
CC(=O)c1cccc2c(O)c(C3=Nc4ccccc4C3=O)[nH]c12,8.8,1.8,25.4*,-2.2,-8.0,11.0
CC1C(c2ccccc2)OCCN1C(=S)Nc1ccc(S(=O)(=O)N2CCCCC2)cc1 (stereo not drawn),-2.7,1.1,3.3,-0.6,2.4,-10.4
O=C(NCc1ccccn1)c1ccc(-c2ccccc2)cc1,2.2,2.3,1.3,1.6,-25.7,-5.9
COc1ccc(C2/C=C\CN(C(=O)c3ccc(C)cc3)CC(=O)N2Cc2ccc(F)cc2)cc1 (stereo not drawn),18.1*,2.3,13.9,0.7,-0.2,-2.5
COc1ccc(CCN2C(=O)CC(Sc3ncccc3C(=O)O)C2=O)cc1OC (stereo not drawn),25.8*,0.0,32.5*,-1.6,-8.1,-13.9
COC(=O)c1cc(CNC(=O)c2sccc2-c2ccccc2)ccc1OC,-1.3,9.4,-4.2,2.1,4.3,-4.4
CC1C(=O)NN=C1C(=O)N/N=C\c1ccc(O)cc1O (stereo not drawn),5.5,1.5,28.6*,-2.7,-6.4,-33.9

# Screens from PubChem.
